Results taken from ChEMBL document CHEMBL1136994, “Substitution of arginine with proline and proline derivatives in melanocyte-stimulating hormones leads to selectivity for human melanocortin 4 receptor” (J Med Chem, 2009).
pEC50, pIC50: −log10 of the molar value.

Assays:
Melanocortin receptor 5 [1] = target: T1, Melanocortin receptor 5 (Homo sapiens, UniProt P33032); assay: biochemical; assay type: cell-based, HEK293
Melanocortin receptor 5 [2] = target: T1, Melanocortin receptor 5; assay type: functional, cell-based, HEK293
[3] = target: T2, Melanocyte-stimulating hormone receptor (Homo sapiens, UniProt Q01726); assay type: functional, cell-based, HEK293
Melanocortin receptor 4 [4] = target: T3, Melanocortin receptor 4 (Homo sapiens, UniProt P32245); assay: biochemical; assay type: cell-based, HEK293
Melanocortin receptor 3 [5] = target: T4, Melanocortin receptor 3 (Homo sapiens, UniProt P41968); assay: biochemical; assay type: cell-based, HEK293
Melanocortin receptor 3 [6] = target: T4, Melanocortin receptor 3; assay type: functional, cell-based, HEK293
[7] = target: T2, Melanocyte-stimulating hormone receptor; assay: biochemical; assay type: cell-based, HEK293
Melanocortin receptor 4 [8] = target: T3, Melanocortin receptor 4; assay type: functional, cell-based, HEK293
Melanocortin receptor 5 [9] = target: T1, Melanocortin receptor 5; assay: Displacement of [125I][Nle4,Dphe7]-alpha-MSH from human MC5R expressed in HEK293 cells at 10 uM; assay type: cell-based
Melanocortin receptor 4 [10] = target: T3, Melanocortin receptor 4; assay: Displacement of [125I][Nle4,Dphe7]-alpha-MSH from human MC4R expressed in HEK293 cells at 10 uM; assay type: cell-based
Outline: (§1)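 Stably transfected HEK293 cells for each hMCR were seeded 48 h ahead at 100 000 cells/well. Buffer was MEM with 25 mM HEPES pH 7.4, 0.2% BSA, 1 mM 1,10-phenanthroline, leupeptin and bacitracin. […] After washing, cells were lysed in NaOH/Triton and counted by γ counter. Binding was scored at 10^-5 M.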

Melanocortin receptor 3 [11] = target: T4, Melanocortin receptor 3; assay: Displacement of [125I][Nle4,Dphe7]-alpha-MSH from human MC3R expressed in HEK293 cells at 10 uM; assay type: cell-based
[12] = target: T2, Melanocyte-stimulating hormone receptor; assay: Displacement of [125I][Nle4,Dphe7]-alpha-MSH from human MC1R expressed in HEK293 cells at 10 uM; assay type: cell-based
Outline: as §1

T2 sequence (Q01726 whole entry): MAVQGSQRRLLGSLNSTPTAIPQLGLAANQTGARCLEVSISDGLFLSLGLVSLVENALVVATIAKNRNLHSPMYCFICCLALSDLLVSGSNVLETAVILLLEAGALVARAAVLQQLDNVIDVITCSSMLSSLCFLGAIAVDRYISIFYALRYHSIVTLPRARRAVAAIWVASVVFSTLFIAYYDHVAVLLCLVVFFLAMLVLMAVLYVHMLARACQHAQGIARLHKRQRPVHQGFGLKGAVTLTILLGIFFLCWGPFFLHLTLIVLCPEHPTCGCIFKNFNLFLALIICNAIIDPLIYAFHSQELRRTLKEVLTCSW
T4 sequence (P41968 whole entry): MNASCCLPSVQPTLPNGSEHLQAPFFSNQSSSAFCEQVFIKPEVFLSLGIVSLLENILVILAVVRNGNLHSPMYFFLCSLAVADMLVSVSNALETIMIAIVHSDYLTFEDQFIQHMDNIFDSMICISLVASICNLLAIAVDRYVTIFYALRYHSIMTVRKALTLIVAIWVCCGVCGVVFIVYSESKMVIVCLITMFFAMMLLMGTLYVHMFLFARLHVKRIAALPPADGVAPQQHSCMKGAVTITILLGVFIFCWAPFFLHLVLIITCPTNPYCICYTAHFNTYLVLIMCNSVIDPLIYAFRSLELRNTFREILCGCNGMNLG
T1 sequence (P33032 whole entry): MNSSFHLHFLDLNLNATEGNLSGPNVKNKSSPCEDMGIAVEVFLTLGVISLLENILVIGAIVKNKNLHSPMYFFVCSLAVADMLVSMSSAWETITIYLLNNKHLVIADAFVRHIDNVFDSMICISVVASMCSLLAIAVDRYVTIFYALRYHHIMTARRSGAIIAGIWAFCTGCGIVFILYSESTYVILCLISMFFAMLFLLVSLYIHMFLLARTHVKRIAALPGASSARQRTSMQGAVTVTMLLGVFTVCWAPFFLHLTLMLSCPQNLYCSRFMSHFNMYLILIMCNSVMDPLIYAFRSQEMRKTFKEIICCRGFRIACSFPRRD
T3 sequence (P32245 whole entry): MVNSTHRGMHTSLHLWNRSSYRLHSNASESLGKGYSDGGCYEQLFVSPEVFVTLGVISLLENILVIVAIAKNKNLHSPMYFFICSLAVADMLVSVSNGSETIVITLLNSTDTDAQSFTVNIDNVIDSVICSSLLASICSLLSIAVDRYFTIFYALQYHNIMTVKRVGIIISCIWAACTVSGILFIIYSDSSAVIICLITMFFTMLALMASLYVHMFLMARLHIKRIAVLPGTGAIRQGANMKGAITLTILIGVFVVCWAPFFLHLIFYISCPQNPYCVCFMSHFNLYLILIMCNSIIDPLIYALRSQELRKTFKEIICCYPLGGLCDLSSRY

For `CCCC[C@H](NC(C)=O)C(=O)N[C@H]1CC(=O)NCCCC[C@@H](C(N)=O)NC(=O)[C@H](Cc2c[nH]c3ccccc23)NC(=O)[C@H](CCCN=C(N)N)NC(=O)[C@@H](Cc2ccccc2)NC(=O)[C@@H]2C[C@@H](N=C(N)N)CN2C1=O`, the pIC50 (Melanocortin receptor 5 [1]) was 8.60, the pEC50 (Melanocortin receptor 5 [2]) was 8.80 and the pEC50 [3] was 6.09. For the same compound, the pIC50 (Melanocortin receptor 4 [4]) was 9.22, the pIC50 (Melanocortin receptor 3 [5]) was 9.00 and the pEC50 (Melanocortin receptor 3 [6]) was 7.85. The pIC50 [7] was 8.57 and the pEC50 (Melanocortin receptor 4 [8]) was 5.46.

With `CCCC[C@H](NC(C)=O)C(=O)N[C@H]1CC(=O)NCCCC[C@@H](C(N)=O)NC(=O)[C@H](Cc2c[nH]c3ccccc23)NC(=O)[C@@H]2C[C@H](N=C(N)N)CN2C(=O)[C@@H](Cc2ccc3ccccc3c2)NC(=O)[C@H](Cc2cnc[nH]2)NC1=O` the pIC50 [7] was under 5.52.

With `CCCC[C@H](NC(C)=O)C(=O)N[C@H]1CC(=O)NCCCC[C@@H](C(N)=O)NC(=O)[C@H](Cc2c[nH]c3ccccc23)NC(=O)[C@@H]2C[C@@H](NC(=N)N)CN2C(=O)[C@@H](Cc2ccc3ccccc3c2)NC(=O)[C@H](Cc2cnc[nH]2)NC1=O` the pEC50 [3] was 4.72 and the pIC50 [7] was 6.40.

For `CCCC[C@H](NC(=O)[C@@H](NC(=O)[C@H](Cc1ccc(O)cc1)NC(C)=O)C(C)C)C(=O)NCC(=O)N[C@@H](Cc1cnc[nH]1)C(=O)N[C@H](Cc1ccccc1)C(=O)N1C[C@@H](NC(=N)N)C[C@H]1C(=O)N[C@@H](Cc1c[nH]c2ccccc12)C(=O)N[C@@H](CC(=O)O)C(=O)N[C@@H](CCCNC(=N)N)C(=O)N[C@@H](Cc1ccccc1)C(=O)NCC(N)=O`, the IC50 (Melanocortin receptor 5 [9]) was “Not Active”, the IC50 (Melanocortin receptor 4 [10]) was “Not Active” and the pEC50 [3] was under 5.30. The IC50 (Melanocortin receptor 3 [11]) was “Not Active” and the pIC50 [7] was 6.00.

For `CCCC[C@H](NC(C)=O)C(=O)N[C@H]1CC(=O)NCCCC[C@@H](C(N)=O)NC(=O)[C@H](Cc2c[nH]c3ccccc23)NC(=O)[C@@H]2C[C@H](NC(=N)N)CN2C(=O)[C@@H](Cc2ccccc2)NC(=O)[C@H](Cc2cnc[nH]2)NC1=O`, the IC50 [12] was “Not Active”.

For `CCCC[C@H](NC(=O)[C@@H](NC(=O)[C@H](Cc1ccc(O)cc1)NC(C)=O)C(C)C)C(=O)NCC(=O)N[C@@H](Cc1cnc[nH]1)C(=O)N[C@H](Cc1ccccc1)C(=O)N1C[C@H](NC(=N)N)C[C@H]1C(=O)N[C@@H](Cc1c[nH]c2ccccc12)C(=O)N[C@@H](CC(=O)O)C(=O)N[C@@H](CCCNC(=N)N)C(=O)N[C@@H](Cc1ccccc1)C(=O)NCC(N)=O`, the IC50 (Melanocortin receptor 5 [9]) was “Not Active”, the IC50 (Melanocortin receptor 4 [10]) was “Not Active” and the pEC50 [3] was 5.85. For the same compound, the IC50 (Melanocortin receptor 3 [11]) was “Not Active” and the pIC50 [7] was 6.08.

For `CCCC[C@H](NC(=O)[C@@H](NC(=O)[C@H](Cc1ccc(O)cc1)NC(C)=O)C(C)C)C(=O)NCC(=O)N[C@@H](Cc1cnc[nH]1)C(=O)N[C@H](Cc1ccccc1)C(=O)N1CCC[C@H]1C(=O)N[C@@H](Cc1c[nH]c2ccccc12)C(=O)N[C@@H](CC(=O)O)C(=O)N[C@@H](CCCNC(=N)N)C(=O)N[C@@H](Cc1ccccc1)C(=O)NCC(N)=O`, the IC50 (Melanocortin receptor 5 [9]) was “Not Active”, the pEC50 [3] was 6.92 and the pIC50 (Melanocortin receptor 4 [4]) was 6.57. For the same compound, the IC50 (Melanocortin receptor 3 [11]) was “Not Active”, the pIC50 [7] was 6.72 and the pEC50 (Melanocortin receptor 4 [8]) was 6.68.

Compound `CCCC[C@H](NC(C)=O)C(=O)N[C@H]1CC(=O)NCCCC[C@@H](C(N)=O)NC(=O)[C@H](Cc2c[nH]c3ccccc23)NC(=O)[C@@H]2CCCN2C(=O)[C@@H](Cc2ccccc2)NC(=O)[C@H](Cc2cnc[nH]2)NC1=O` has a pEC50 [3] of under 6.00 and a pIC50 [7] of under 5.32.

For `CCCC[C@H](NC(C)=O)C(=O)N[C@H]1CC(=O)NCCCC[C@@H](C(N)=O)NC(=O)[C@H](Cc2c[nH]c3ccccc23)NC(=O)[C@H](CCCN=C(N)N)NC(=O)[C@@H](Cc2ccccc2)NC(=O)[C@@H]2C[C@H](N=C(N)N)CN2C1=O`, the pEC50 (Melanocortin receptor 5 [2]) was 7.68, the pEC50 [3] was 5.57 and the pIC50 (Melanocortin receptor 4 [4]) was 8.24. For the same compound, the pIC50 (Melanocortin receptor 3 [5]) was 8.55, the pEC50 (Melanocortin receptor 3 [6]) was 5.60 and the pEC50 (Melanocortin receptor 4 [8]) was 7.39.

`CCCC[C@H](NC(C)=O)C(=O)N[C@H]1CC(=O)NCCCC[C@@H](C(N)=O)NC(=O)[C@H](Cc2c[nH]c3ccccc23)NC(=O)[C@@H]2CCCN2C(=O)[C@@H](Cc2ccc3ccccc3c2)NC(=O)[C@H](Cc2cnc[nH]2)NC1=O` was tested, and the pEC50 [3] was 6.80 and the pIC50 [7] was 6.22.
